Experimental data taken from ChEMBL document CHEMBL1811752, “Synthesis and pharmacological characterization of bicyclic triple reuptake inhibitor 3-aryl octahydrocyclopenta[c]pyrrole analogues” (J Med Chem, 2011).

Key:
[1] = tested on: Brain; assay: Drug level in mouse brain at 3 mg/kg, po; type: ADME, organism-based; design: dose 3 mg/kg, route oral; settings: in vivo
Outline: (§1)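 Male mice dosed orally at 3, 10 or 30 mg/kg in 5% transcutol/saline, 60 min before the tail suspension test. Terminal whole brain (ng/g) and plasma (ng/mL) samples taken from the test animals. Brain/plasma ratio derived from these levels.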

[2] = tested on: Mus musculus; assay: Antidepressant activity in mouse assessed as reduction of immobility time at 30 mg/kg, po after 60 mins by tail suspension test relative to control; type: functional; design: scale not given: the % may be the effect or the level left
Outline: (§2)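 Mouse tail suspension test, male mice (10–12 per group, blind). Single oral dose in 5% transcutol in saline, 60 min pretreatment. Immobility recorded automatically for 5 min. Compared with vehicle group. Desipramine 100 mg/kg PO used as reference. One-way ANOVA with Dunnett's post test, p < 0.05.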

[3] = tested on: Plasma; assay: Plasma concentration in mouse at 3 mg/kg, po; type: ADME, organism-based; design: dose 3 mg/kg, route oral; settings: in vivo; outline: as §1
[4] = tested on: Brain; assay: Drug level in mouse brain assessed as (3aS,6aR)-3a-(3,4-dichlorophenyl)octahydrocyclopenta[c]pyrrole level at 30 mg/kg, po; type: ADME, organism-based; design: dose 30 mg/kg, route oral; settings: in vivo; outline: as §1
[5] = molecular target: T1, CYP1A (Homo sapiens, UniProt P04798+P05177); assay: Inhibition of CYP1A in human liver microsomes by LC-MS/MS analysis; type: ADME, Microsome
T1 sequence (P04798 whole entry): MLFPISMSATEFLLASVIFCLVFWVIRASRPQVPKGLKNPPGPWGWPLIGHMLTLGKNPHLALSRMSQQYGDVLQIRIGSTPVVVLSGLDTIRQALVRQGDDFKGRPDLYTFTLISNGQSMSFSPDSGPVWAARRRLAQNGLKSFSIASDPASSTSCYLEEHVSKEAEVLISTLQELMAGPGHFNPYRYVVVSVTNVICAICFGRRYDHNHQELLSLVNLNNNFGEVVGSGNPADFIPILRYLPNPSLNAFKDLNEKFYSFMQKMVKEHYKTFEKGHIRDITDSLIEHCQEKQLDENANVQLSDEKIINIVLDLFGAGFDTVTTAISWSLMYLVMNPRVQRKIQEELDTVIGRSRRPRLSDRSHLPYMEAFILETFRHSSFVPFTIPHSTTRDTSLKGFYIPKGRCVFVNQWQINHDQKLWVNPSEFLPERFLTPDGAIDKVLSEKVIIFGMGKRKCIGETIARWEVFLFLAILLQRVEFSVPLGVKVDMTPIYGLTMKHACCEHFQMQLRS
T1 sequence (P05177 whole entry): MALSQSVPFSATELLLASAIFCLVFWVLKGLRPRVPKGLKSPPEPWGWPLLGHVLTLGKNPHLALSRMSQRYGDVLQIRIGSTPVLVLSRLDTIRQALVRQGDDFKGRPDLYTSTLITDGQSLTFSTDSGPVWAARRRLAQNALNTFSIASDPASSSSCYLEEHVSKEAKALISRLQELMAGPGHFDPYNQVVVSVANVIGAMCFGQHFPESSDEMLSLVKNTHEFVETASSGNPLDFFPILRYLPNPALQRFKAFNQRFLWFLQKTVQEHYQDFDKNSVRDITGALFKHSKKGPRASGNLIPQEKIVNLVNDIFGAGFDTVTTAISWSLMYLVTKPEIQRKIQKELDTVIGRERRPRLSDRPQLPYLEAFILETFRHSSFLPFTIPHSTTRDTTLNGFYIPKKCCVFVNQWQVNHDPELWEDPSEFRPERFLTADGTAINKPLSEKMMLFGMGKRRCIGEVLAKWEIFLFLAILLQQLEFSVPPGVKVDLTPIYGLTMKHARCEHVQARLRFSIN
Outline: (§3)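 Human liver microsomes incubated with isoform-specific substrates and compound, typically 0.1–25 μM. Metabolite formation read by LC-MS/MS, […]. IC50 calculated from the decrease in metabolite formation relative to vehicle control.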

[6] = molecular target: Cytochrome P450 3A4 (Homo sapiens, UniProt P08684); assay: Inhibition of CYP3A4 in human liver microsomes by LC-MS/MS analysis; type: ADME, Microsome; outline: as §3
[7] = molecular target: Cytochrome P450 2D6 (Homo sapiens, UniProt P10635); assay: Inhibition of CYP2D6 in human liver microsomes by LC-MS/MS analysis; type: ADME, Microsome; outline: as §3
[8] = tested on: Mus musculus; assay: Antidepressant activity in po dosed mouse assessed as reduction of immobility time after 60 mins by tail suspension test; type: functional, organism-based; outline: as §2
[9] = molecular target: Sodium-dependent serotonin transporter (Homo sapiens, UniProt P31645); assay: Inhibition of serotonin reuptake at SERT expressed in HEK293 cells; type: cell-based
[10] = tested on: Brain; assay: Drug level in mouse brain assessed as (3aS,6aR)-3a-(3,4-dichlorophenyl)octahydrocyclopenta[c]pyrrole level at 10 mg/kg, po; type: ADME, organism-based; design: dose 10 mg/kg, route oral; settings: in vivo; outline: as §1
[11] = molecular target: Cytochrome P450 2C9 (Homo sapiens, UniProt P11712); assay: Inhibition of CYP2C9 in human liver microsomes by LC-MS/MS analysis; type: ADME, Microsome; outline: as §3
[12] = molecular target: Sodium-dependent noradrenaline transporter (Homo sapiens, UniProt P23975); assay: Inhibition of norepinephrine reuptake at NET expressed in MDCK cells; type: cell-based
[13] = tested on: Plasma; assay: Plasma concentration in mouse assessed as (3aS,6aR)-3a-(3,4-dichlorophenyl)octahydrocyclopenta[c]pyrrole level at 3 mg/kg, po; type: ADME, organism-based; design: dose 3 mg/kg, route oral; settings: in vivo; outline: as §1
[14] = tested on: Plasma; assay: Plasma concentration in mouse at 30 mg/kg, po; type: ADME, organism-based; design: dose 30 mg/kg, route oral; settings: in vivo; outline: as §1
[15] = Ratio of drug level in brain to plasma in po dosed mouse; type: ADME, organism-based; settings: brain and plasma, read-out: BPR; outline: as §1
[16] = tested on: Plasma; assay: Plasma concentration in mouse assessed as (3aS,6aR)-3a-(3,4-dichlorophenyl)octahydrocyclopenta[c]pyrrole level at 10 mg/kg, po; type: ADME, organism-based; design: dose 10 mg/kg, route oral; settings: in vivo; outline: as §1
[17] = Half life in human liver microsomes at 3 uM by LC-MS/MS analysis; type: ADME, Microsome
Outline: (§4)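 Human or mouse liver microsomes (0.5 mg/mL) incubated with 3 μM compound at 37 °C. Reaction started with NADPH and stopped with methanol containing internal standard. Loss of compound followed over 45 min by LC-MS/MS. Peak area ratio to internal standard plotted against time and the slope of the line taken.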

[18] = tested on: Brain; assay: Drug level in mouse brain assessed as (3aS,6aR)-3a-(3,4-dichlorophenyl)octahydrocyclopenta[c]pyrrole level at 3 mg/kg, po; type: ADME, organism-based; design: dose 3 mg/kg, route oral; settings: in vivo; outline: as §1
[19] = tested on: Plasma; assay: Plasma concentration in mouse assessed as (3aS,6aR)-3a-(3,4-dichlorophenyl)octahydrocyclopenta[c]pyrrole level at 30 mg/kg, po; type: ADME, organism-based; design: dose 30 mg/kg, route oral; settings: in vivo; outline: as §1
[20] = tested on: Mus musculus; assay: Antidepressant activity in mouse assessed as reduction of immobility time at 10 mg/kg, po after 60 mins by tail suspension test relative to control; type: functional; design: scale not given: the % may be the effect or the level left; outline: as §2
[21] = molecular target: Cytochrome P450 2C19 (Homo sapiens, UniProt P33261); assay: Inhibition of CYP2C19 in human liver microsomes by LC-MS/MS analysis; type: ADME, Microsome; outline: as §3
[22] = tested on: Brain; assay: Drug level in mouse brain at 10 mg/kg, po; type: ADME, organism-based; design: dose 10 mg/kg, route oral; settings: in vivo; outline: as §1
[23] = tested on: Plasma; assay: Plasma concentration in mouse at 10 mg/kg, po; type: ADME, organism-based; design: dose 10 mg/kg, route oral; settings: in vivo; outline: as §1
[24] = tested on: Mus musculus; assay: Antidepressant activity in mouse assessed as reduction of immobility time at 100 mg/kg, po after 60 mins by tail suspension test relative to control; type: functional; design: scale not given: the % may be the effect or the level left; outline: as §2
[25] = molecular target: Sodium-dependent dopamine transporter (Homo sapiens, UniProt Q01959); assay: Inhibition of dopamine reuptake at DAT expressed in CHO-K1 cells; type: cell-based
[26] = Half life in mouse liver microsomes at 3 uM by LC-MS/MS analysis; type: ADME, Microsome; outline: as §4
[27] = tested on: Brain; assay: Drug level in mouse brain at 30 mg/kg, po; type: ADME, organism-based; design: dose 30 mg/kg, route oral; settings: in vivo; outline: as §1
[28] = molecular target: Voltage-gated inwardly rectifying potassium channel KCNH2 (Homo sapiens, UniProt Q12809); assay: Inhibition of human ERG expressed in CHO cells by high throughput single cell planar patch clamp method; type: cell-based
Voltage-gated inwardly rectifying potassium channel KCNH2, sequence (Q12809 whole entry): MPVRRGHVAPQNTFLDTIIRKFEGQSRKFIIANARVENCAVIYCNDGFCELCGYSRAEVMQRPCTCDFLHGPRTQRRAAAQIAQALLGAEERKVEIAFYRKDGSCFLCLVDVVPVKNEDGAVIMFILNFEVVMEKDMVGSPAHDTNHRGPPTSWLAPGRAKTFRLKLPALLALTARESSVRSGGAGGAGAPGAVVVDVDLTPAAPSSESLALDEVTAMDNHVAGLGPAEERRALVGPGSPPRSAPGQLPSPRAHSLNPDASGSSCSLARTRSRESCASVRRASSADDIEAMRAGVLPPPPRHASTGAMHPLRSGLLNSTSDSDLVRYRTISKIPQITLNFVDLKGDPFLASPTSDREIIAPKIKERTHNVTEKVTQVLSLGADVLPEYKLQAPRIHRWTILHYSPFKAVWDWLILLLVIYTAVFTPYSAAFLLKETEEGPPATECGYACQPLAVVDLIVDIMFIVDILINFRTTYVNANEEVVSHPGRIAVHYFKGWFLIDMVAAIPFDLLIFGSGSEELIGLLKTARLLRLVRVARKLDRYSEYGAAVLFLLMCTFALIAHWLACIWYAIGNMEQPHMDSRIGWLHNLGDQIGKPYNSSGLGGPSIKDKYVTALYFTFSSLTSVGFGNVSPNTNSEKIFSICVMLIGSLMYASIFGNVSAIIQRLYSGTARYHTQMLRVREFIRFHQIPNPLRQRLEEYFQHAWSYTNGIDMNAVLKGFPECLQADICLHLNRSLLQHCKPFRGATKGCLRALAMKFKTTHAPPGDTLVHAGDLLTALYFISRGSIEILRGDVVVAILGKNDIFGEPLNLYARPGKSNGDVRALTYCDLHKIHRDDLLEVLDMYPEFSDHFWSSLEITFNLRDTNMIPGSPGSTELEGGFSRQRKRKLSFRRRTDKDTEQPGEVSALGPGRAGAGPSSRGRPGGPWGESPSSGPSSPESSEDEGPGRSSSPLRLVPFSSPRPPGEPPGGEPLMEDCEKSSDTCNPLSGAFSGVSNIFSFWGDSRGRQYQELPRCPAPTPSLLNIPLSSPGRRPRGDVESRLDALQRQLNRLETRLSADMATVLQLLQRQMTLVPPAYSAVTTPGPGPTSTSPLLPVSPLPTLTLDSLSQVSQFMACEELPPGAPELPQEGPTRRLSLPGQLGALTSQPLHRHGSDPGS

Cytochrome P450 3A4, sequence (P08684 whole entry): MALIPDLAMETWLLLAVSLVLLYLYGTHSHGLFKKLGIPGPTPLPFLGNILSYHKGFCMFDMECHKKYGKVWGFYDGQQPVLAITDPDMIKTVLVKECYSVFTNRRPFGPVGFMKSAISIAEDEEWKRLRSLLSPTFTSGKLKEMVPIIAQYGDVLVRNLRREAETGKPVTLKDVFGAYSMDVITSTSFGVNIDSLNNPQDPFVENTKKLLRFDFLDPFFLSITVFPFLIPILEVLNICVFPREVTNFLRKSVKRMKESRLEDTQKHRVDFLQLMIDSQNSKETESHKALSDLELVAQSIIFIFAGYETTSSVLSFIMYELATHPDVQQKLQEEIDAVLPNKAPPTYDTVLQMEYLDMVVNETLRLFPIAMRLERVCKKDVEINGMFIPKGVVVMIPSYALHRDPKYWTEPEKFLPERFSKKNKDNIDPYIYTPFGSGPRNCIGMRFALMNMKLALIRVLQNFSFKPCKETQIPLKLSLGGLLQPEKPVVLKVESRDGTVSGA
Sodium-dependent serotonin transporter, sequence (P31645 whole entry): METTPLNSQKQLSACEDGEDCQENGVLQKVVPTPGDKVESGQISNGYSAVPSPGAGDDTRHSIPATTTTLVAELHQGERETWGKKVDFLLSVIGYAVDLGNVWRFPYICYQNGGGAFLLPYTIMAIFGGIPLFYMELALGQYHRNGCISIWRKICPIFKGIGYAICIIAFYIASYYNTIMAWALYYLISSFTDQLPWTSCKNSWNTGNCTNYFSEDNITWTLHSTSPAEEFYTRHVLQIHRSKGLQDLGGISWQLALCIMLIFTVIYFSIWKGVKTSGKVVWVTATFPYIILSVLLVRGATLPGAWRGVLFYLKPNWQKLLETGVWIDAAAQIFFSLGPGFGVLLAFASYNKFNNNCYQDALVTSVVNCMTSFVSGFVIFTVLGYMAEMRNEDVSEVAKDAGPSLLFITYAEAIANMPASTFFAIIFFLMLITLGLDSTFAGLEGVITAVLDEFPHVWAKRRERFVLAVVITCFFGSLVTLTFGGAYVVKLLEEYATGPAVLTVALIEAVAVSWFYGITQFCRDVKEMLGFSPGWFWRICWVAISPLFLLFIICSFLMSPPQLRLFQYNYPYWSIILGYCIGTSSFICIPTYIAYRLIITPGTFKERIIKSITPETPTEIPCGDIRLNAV
Cytochrome P450 2C19, sequence (P33261 whole entry): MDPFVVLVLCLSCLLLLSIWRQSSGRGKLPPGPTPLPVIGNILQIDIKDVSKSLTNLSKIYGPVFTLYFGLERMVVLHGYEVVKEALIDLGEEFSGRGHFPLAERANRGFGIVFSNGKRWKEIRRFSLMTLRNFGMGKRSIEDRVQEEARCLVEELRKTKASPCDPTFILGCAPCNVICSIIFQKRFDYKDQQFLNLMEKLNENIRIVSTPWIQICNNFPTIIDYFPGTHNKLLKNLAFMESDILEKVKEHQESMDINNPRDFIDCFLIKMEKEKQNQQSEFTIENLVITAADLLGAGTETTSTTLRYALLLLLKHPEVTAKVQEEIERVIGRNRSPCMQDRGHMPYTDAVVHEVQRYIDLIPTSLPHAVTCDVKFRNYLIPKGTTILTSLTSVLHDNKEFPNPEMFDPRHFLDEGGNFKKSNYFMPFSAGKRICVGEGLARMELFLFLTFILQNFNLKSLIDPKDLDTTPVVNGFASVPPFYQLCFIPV
Cytochrome P450 2D6, sequence (P10635 whole entry): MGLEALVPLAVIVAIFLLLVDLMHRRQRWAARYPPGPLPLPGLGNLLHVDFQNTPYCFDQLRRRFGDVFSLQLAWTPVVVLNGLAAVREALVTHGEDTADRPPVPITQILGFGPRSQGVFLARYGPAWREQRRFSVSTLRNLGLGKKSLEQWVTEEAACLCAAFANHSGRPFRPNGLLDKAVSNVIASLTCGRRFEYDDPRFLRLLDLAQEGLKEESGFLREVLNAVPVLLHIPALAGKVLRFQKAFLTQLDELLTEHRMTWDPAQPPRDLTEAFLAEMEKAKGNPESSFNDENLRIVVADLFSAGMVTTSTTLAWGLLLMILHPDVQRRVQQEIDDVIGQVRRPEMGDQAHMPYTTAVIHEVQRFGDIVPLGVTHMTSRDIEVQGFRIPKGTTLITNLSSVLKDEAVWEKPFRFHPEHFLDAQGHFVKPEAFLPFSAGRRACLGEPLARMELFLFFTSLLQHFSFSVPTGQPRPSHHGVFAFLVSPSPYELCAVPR
Sodium-dependent noradrenaline transporter, sequence (P23975 whole entry): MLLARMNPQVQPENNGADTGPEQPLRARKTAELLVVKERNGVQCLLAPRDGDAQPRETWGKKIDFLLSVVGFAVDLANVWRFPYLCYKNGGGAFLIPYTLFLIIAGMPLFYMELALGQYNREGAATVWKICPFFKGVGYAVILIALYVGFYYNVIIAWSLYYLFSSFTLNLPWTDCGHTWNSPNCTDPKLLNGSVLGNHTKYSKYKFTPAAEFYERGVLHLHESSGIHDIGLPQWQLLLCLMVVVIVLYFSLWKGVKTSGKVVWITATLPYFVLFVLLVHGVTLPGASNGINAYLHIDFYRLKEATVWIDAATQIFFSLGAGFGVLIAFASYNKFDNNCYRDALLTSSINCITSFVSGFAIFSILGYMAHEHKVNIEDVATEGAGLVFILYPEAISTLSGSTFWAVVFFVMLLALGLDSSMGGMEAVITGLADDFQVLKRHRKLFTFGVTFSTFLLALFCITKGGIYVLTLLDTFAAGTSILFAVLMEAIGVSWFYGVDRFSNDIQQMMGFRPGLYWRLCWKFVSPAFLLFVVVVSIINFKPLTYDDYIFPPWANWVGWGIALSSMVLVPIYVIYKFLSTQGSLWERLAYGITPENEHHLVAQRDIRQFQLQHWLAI
Sodium-dependent dopamine transporter, sequence (Q01959 whole entry): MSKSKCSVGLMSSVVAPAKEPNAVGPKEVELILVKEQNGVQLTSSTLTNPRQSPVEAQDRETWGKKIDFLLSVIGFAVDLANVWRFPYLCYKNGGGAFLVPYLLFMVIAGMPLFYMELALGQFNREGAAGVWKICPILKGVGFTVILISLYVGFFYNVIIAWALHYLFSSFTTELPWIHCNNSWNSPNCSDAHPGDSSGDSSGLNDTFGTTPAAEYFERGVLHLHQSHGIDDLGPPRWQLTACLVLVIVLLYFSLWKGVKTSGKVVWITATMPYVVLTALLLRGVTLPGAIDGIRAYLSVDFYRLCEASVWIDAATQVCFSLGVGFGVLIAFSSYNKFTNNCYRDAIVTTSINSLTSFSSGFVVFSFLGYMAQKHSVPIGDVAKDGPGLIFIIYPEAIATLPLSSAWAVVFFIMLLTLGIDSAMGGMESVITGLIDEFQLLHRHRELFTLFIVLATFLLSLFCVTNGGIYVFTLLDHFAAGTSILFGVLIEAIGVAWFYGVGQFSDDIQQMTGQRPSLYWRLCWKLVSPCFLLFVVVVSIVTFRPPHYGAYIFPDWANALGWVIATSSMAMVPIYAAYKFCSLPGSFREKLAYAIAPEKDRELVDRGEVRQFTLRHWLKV
Cytochrome P450 2C9, sequence (P11712 whole entry): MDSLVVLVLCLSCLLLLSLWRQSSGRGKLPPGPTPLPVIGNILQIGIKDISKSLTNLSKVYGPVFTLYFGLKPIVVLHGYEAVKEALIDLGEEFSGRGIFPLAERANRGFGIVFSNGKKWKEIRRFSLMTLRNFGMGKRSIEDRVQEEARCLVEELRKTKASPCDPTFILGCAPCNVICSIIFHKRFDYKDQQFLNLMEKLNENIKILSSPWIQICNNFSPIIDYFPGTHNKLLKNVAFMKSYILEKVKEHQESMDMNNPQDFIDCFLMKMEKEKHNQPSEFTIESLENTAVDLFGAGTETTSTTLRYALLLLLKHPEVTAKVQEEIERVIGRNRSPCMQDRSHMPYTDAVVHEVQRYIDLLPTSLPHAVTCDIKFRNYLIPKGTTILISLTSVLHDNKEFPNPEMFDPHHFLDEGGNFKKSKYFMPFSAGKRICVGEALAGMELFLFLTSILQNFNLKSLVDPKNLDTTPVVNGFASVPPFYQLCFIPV

Row | Structure (SMILES) | IC50 [5] [nM] | IC50 [6] [nM] | IC50 [7] [nM] | IC50 [9] [nM] | IC50 [11] [nM] | IC50 [12] [nM] | half-life at 3 µM [17] [min] | IC50 [21] [nM] | IC50 [25] [nM] | half-life at 3 µM [26] [min] | IC50 [28] [nM] | also measured
1 | CN1C[C@H]2CCC[C@@]2(c2ccc(Cl)c(Cl)c2)C1 | > 25000 | > 25000 | 5210 | 3.63 | > 25000 | 22.4 | 37 | 7220 | 148 | 27 |  | Drug uptake [1]: 34 ng/g; Activity [2]: 31%; Cp [3]: 2 ng/mL; Drug uptake [4]: 11433 ng/g; Activity [8]: Dose-dependent effect; Drug uptake [10]: 4762 ng/g; Cp [13]: 69 ng/mL; Cp [14]: 30 ng/mL; Kp [15]: 2; Cp [16]: 211 ng/mL; Drug uptake [18]: 1531 ng/g; Cp [19]: 537 ng/mL; Activity [20]: 25%; Drug uptake [22]: 113 ng/g; Cp [23]: 7 ng/mL; Activity [24]: 26%; Drug uptake [27]: 507 ng/g
2 | Clc1ccc([C@]23CCC[C@H]2CNC3)cc1Cl (single isomer, unassigned) | 530 | 9170 | 2470 | 501 | 4010 | 209 | 22 | 1900 | 141 | 56 | 6400 | 
3 | Clc1ccc([C@@]23CCCC[C@@H]2CNC3)cc1Cl | 6140 | 12800 | 7930 | 91.2 | > 25000 | 204 | > 300 | > 25000 | 83.2 | > 300 | 3640 | 
